Converted amounts (≈) assume the structure as drawn.

Data set [1] relates to WiDr. Description: Antiproliferative activity against human WiDr NTRneo cells after 18 hrs. The data set is classed as functional, cell-based.
Data set [2] deals with V79. Description: Antiproliferative activity against chinese hamster wild-type V79 NTR-ve cells after 18 hrs. The settings on record: Cricetulus griseus, V79, 18 h. The data set is classed as functional, cell-based.
A short description of data set [3]: Antiproliferative activity against human wild type Skov3 NTR-ve cells after 18 hrs. The format is functional, cell-based.
The subject of data set [4] is WiDr. Kind of data set: Selectivity ratio of IC50 for WiDr NTR-ve cells to IC50 for WiDr NTRneo cells. The format is functional, Homo sapiens.
Data set [5] relates to EMT6. Description: Selectivity ratio of IC50 for EMT6 NTR-ve cells to IC50 forEMT6 NTRpuro cells. The data set is classed as functional, Mus musculus.
Data set [6] can be described thus: Solubility in alpha MEM. The format is physicochemical. In short, it runs like this:
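Solubility (mM) in α-MEM with 5% fetal calf serum at ambient temperature, measured by HPLC.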

The subject of data set [7] is WiDr. Description: Antiproliferative activity against human wild type WiDr NTR-ve cells after 18 hrs. The data set is classed as functional, cell-based.
A short description of data set [8]: Selectivity ratio of IC50 for Skov3 NTR-ve cells to IC50 for Skov3 NTRneo cells. The data set is classed as functional, Homo sapiens.
A short description of data set [9]: Stability in alpha MEM at 37 degC after 24 hrs. The format is physicochemical. The settings on record: read-out: Stability. In short, it runs like this: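 Percent parent compound remaining, by HPLC, after holding in α-MEM with 5% fetal calf serum at 37 °C for 24 h.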
Data set [10] relates to V79. Description: Antiproliferative activity against chinese hamster V79 NTRpuro cells after 18 hrs. The data set is classed as functional, cell-based. The settings on record: Cricetulus griseus, V79, 18 h.
The test system of data set [11] is EMT6. Description: Antiproliferative activity against mouse wild type EMT6 NTR-ve cells after 18 hrs. The format is functional, cell-based. The settings on record: EMT6, 18 h.
Data set [12] in a line: Antiproliferative activity against human Skov3 NTRneo cells after 18 hrs. The following applies: SK-OV-3, 18 h. The data set is classed as functional, cell-based.
The test system of data set [13] is EMT6. Kind of data set: Antiproliferative activity against mouse EMT6 NTRpuro cells after 18 hrs. The data set is classed as functional, cell-based. The following applies: EMT6, 18 h.
In data set [14] the test system is V79. Description: Selectivity ratio of IC50 for V79 NTR-ve cells to IC50 for V79 NTRpuro cells. The data set is classed as functional, Cricetulus griseus.

With `CS(=O)(=O)NC(=O)c1cc(N(CCCl)CCCl)c([N+](=O)[O-])cc1[N+](=O)[O-]`, the IC50 (usually the midpoint of a concentration-inhibition curve) in [1] worked out at 223 µM; in data set [2] it was 328 µM; in data set [3], 1040 µM; in data set [7], 1310 µM; in [10], 237 µM; in data set [11], 450 µM. The IC50 in data set [12] was 160 µM; in [13] it was 278 µM. In addition, the “Ratio IC50” value in data set [4] was determined as 5.4; in data set [5], 2; in data set [8], 6.7; in [14], 1.5. The concentration in solution in [6] (solubility) was 17 mM (≈ 7300 µg/mL). In data set [9], the remaining at 24 h amounted to 100%.
In the case of `O=C(NCCCn1ccnc1)c1cc(N(CCCl)CCCl)c([N+](=O)[O-])cc1[N+](=O)[O-]`, the IC50 amounted to 37 µM in data set [1]; 174 µM in data set [2]; 474 µM in data set [3]; 106 µM in data set [7]; 32 µM in [10]; 187 µM in [11]. Besides, the figures for the IC50 in data set [12] and in data set [13] were 18 µM and 45 µM, respectively. Also, the “Ratio IC50” value turned out to be 2.9 in data set [4], 41 in data set [5], 26 in data set [8] and 7.4 in data set [14]. In addition, the concentration in solution in data set [6] (solubility) was 19 mM (≈ 8730 µg/mL). The remaining at 24 h in [9] stood at 70%.
Regarding `CS(=O)(=O)OCCN(CCCl)c1cc(C(=O)NCC(O)CO)c([N+](=O)[O-])cc1[N+](=O)[O-]` (configuration not stated), the IC50 in data set [1] stood at 6 µM; in data set [3] it was 1380 µM; in data set [7], 1230 µM; in data set [11], 1210 µM; in [12], 5 µM; in [13], 3.81 µM. In addition, the entries for the “Ratio IC50” value in [4], in data set [5] and in data set [8] were 328, 344 and 286, respectively. Further, the concentration in solution in data set [6] (solubility) was 2.1 mM (≈ 1020 µg/mL). In addition, in data set [9], the remaining at 24 h amounted to 74%.
On to `CN(C)CCNC(=O)c1cc(N(CCCl)CCCl)c([N+](=O)[O-])cc1[N+](=O)[O-]`, for which the IC50 in data set [1] turned out to be 66 µM; in data set [2] it was 89 µM; in data set [3], 246 µM; in data set [7], 62 µM; in data set [10], 81 µM; in data set [11] it was 62 µM. The IC50 in data set [12] was determined as 44 µM; in data set [13], 35 µM. Further, the “Ratio IC50” value in [4] is given as 0.9; in data set [5], 1.8; in [8], 6; in data set [14], 1.1. For the same molecule, the remaining at 24 h in data set [9] worked out at 103%.
`O=C(O)CCNC(=O)c1cc(N(CCBr)CCBr)c([N+](=O)[O-])cc1[N+](=O)[O-]`: the IC50 in data set [1] was found to be 7.6 µM; in data set [2], 54 µM; in [3], 67 µM; in data set [7], 40 µM; in data set [10], 13 µM; in [11] it was 40 µM. Further, the IC50 in data set [12] was found to be 7.6 µM; in [13], 2.4 µM. The “Ratio IC50” value is reported as 4.8 in data set [4], 17 in [5], 12 in [8] and 45 in data set [14]. Also, in data set [6], the concentration in solution (solubility) came to 8.4 mM (≈ 4300 µg/mL).
`CS(=O)(=O)c1cc([N+](=O)[O-])c(N(CCCl)CCCl)cc1C(N)=O`: the IC50 in data set [1], in [2], in data set [3], in data set [7], in data set [10] and in data set [11] was over 50 µM throughout. Besides, the IC50 in [12] and in data set [13] was over 50 µM in each case. For the same molecule, the solubility (commonly the concentration that dissolves in the medium under given conditions) in [6] came out at 0.06 mM (≈ 23.1 µg/mL). For the same molecule, in [9], the remaining at 24 h came to 74%.
As to `O=C(O)CCNC(=O)c1cc(N(CCCl)CCCl)c([N+](=O)[O-])cc1[N+](=O)[O-]`, the concentration for half-maximal inhibition (IC50) in data set [1] was determined as 1810 µM; in data set [2], 4890 µM; in data set [3], 5720 µM; in data set [7], 6390 µM; in [10], 470 µM; in data set [11], 4630 µM. Moreover, the IC50 in data set [12] was 643 µM; in [13], 424 µM. Also, the “Ratio IC50” value in data set [4] was 3.5; in data set [5], 13; in data set [8], 11; in [14], 9.5.
